# GSTO1 inh – GSTO1 inhibition, counter-screen for RBBP9 inhibitors. P78417. recombinant GSTO1, activity-based probe fluorescence polarization. inhibition, % at 5.96 µM. 300,000 compounds, 1.1% hits. AID 1974;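 active = inhibition above the campaign mean inhibition plus 3 SD, cut at about 35% in these data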
# PAD4 FP inh – blocks human protein arginine deiminase 4; Q9UM07; recombinant PAD4, RCA probe fluorescence polarization; inhibition, % at 6.36 µM; 330,000 compounds, 0.41% hits; AID 485272;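 active = percent inhibition above a cutoff equal to the mean of all tested compounds plus 3 SD, cut at about 15% in these data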
# Target sequence (Q9UM07 whole entry, looked up): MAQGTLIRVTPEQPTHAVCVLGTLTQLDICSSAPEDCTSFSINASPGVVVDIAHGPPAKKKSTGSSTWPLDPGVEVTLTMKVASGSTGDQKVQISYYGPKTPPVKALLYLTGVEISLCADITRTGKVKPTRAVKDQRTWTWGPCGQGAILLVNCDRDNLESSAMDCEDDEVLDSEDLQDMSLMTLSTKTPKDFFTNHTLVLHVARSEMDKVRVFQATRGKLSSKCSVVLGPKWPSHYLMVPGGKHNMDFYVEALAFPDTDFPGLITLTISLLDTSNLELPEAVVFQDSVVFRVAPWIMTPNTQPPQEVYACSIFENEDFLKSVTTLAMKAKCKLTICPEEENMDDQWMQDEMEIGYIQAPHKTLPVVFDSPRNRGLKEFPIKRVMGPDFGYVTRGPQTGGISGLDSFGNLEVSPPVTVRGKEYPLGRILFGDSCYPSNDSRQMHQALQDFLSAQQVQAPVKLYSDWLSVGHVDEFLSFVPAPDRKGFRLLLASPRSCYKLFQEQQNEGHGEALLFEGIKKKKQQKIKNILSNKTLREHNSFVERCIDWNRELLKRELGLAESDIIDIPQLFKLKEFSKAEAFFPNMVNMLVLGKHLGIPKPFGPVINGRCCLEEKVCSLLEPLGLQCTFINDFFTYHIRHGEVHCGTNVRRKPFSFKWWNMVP
# UCH37 DUB inh – inhibitors of human deubiquitinating enzyme UCH37. Q9Y5K5. purified proteasome/UCH37, Ub-AMC cleavage fluorescence. AID 588478. inhibition, % (concentration not given with the values). 330,000 compounds, 0.33% hits;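 active = mean inhibition over replicate wells above about 20%, limit read from the data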
#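 assay system = human UCH37 enzyme supplied as purified proteasome complex | amount = proteasome at 0.15 nM in the dispensed enzyme solution | schedule = 30 min compound-proteasome preincubation then 25 min substrate reaction, room temperature | measured by = fluorescence, ex 355 nm, em 460 nm | benchmarks = no-proteasome wells (full inhibition) and compound-free wells (no inhibition)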
# HKDC1 inh – HKDC1 (human) hexokinase inhibition | inhibition, % at 20 µM | 340,000 compounds, 0.16% hits | Q2TB90 | recombinant HKDC1, G6PDH/diaphorase resazurin coupled fluorescence;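 active = inhibition above about 35% when tested at 20 µM, limit read from the data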
#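 test system = in-house recombinant HK5 (HKDC1) enzyme | amount = HKDC1 at 5 µg/mL | control set = DMSO-enzyme wells negative, buffer-substituted wells positive | compound = one dose of 20 µM, 1% DMSO | schedule = reaction time 90 min, room temperature, protected from light | technique = resorufin fluorescence at 613 nm | reagent = glucose with 1 mM ATP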
# TDP2 inh – blocks human TDP2 phosphodiesterase activity. inhibition, % at 12.8 µM. O95551. recombinant TDP2, T5PNP hydrolysis, p-nitrophenol absorbance 415 nm. 370,000 compounds, 0.34% hits. AID 720702;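 active = inhibition above the mean of all tested compounds plus 3 SD, set per campaign, cut at about 25% in these data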
#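 test system = human TDP2 enzyme | input = TDP2 enzyme at 120 nM final | medium = 50 mM Tris-HCl pH 7.5 with Mg2+, KCl, DTT, BSA | also added = T5PNP substrate, 5 mM | times = 2 h at 37 °C | technique = epi absorbance | benchmarks = high control without enzyme, low control DMSO plus TDP2 | replication = each compound tested once, singlicate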
# CTSL1 counter – blocks F. hepatica cathepsin L1 in PFM18AAP counter-screen; recombinant F. hepatica cathepsin L1, Z-Leu-Arg-MCA fluorescence; inhibition, % at 5.96 µM; 300,000 compounds, 0.49% hits;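 active = inhibition above the mean of all tested compounds plus 3 SD, set per screening campaign, cut at about 17% in these data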
# Numbers stand for hits; – = inactive; · = no result shown. In the library only some 1.6% were active in any assay of this set; here they are far more common.
SMILES,GSTO1 inh,PAD4 FP inh,UCH37 DUB inh,HKDC1 inh,TDP2 inh,CTSL1 counter
Cc1ccc(/C=N/NC(=S)N2CCOCC2)cc1,–,–,·,–,–,28
OCCOCCn1c(C(CO)Nc2nc(-c3ccccc3Br)cs2)nc2ccccc21 (centres undefined),–,–,–,–,–,21
CC(C)CC(C(=O)Nn1cnnc1)N1C(=O)c2ccccc2C1=O (centres undefined),–,–,–,–,–,23
O=C(NN=Cc1c[nH]c2ccc(Br)cc12)c1ccccn1,·,·,–,·,·,·
Cn1nc(C(F)(F)F)c(C=NOC(=O)c2ccccc2)c1Cl,·,·,–,·,·,·
CC1=NN(S(=O)(=O)c2ccc(Cl)cc2Cl)C(=O)c2ccccc2O1,–,–,–,–,–,56
COCCn1cnc2c(c1=O)c1nc3ccccc3nc1n2N=Cc1ccco1,·,·,–,·,·,·
CC(=NNC(=O)c1cn(-c2cccc(C)n2)cn1)c1ccc(C)cc1,·,·,–,·,·,·
Cc1ccccc1NS(=O)(=O)c1cc(C(=O)NCc2ccncc2)ccc1Cl,–,–,–,–,–,–
S=C(NCCNCc1ccccc1)NC1CCCCC1,–,–,·,·,·,19.0
CCc1nnc(NC(=O)CSc2nnc(COc3cccc(C)c3)o2)s1,35,–,–,–,–,–
CCn1cc(C(=O)NCCc2ccccc2)c(=O)c2cc(S(=O)(=O)N3CCCC3)ccc21,–,–,–,–,–,17.2
CC1(c2ccc(OC(F)F)cc2)NC(=O)N(N=Cc2c(O)ccc3ccccc23)C1=O (centres undefined),·,·,–,·,·,·
CCc1nnc(NN=Cc2ccc(N3CCC(C)CC3)c([N+](=O)[O-])c2)n1N,·,·,–,·,·,·
CCN(CC)S(=O)(=O)c1cccc(C(=O)NCCc2ccccc2)c1,–,–,–,–,–,–
Oc1ccc(N=C/C=C/c2ccc(Br)cc2)cc1-c1nc2ccccc2s1,36,–,·,·,·,–
COc1cccc(/C=N/NC(N)=S)c1OCc1cccc(Cl)c1,–,–,·,–,–,17
O=C1/C(=C/c2ccc(O)c(O)c2)SC(=S)N1Nc1ccccc1,·,·,–,–,·,·
Cn1c(SCC(=O)c2cc(Cl)c(Cl)s2)nnc1-c1ccco1,44,–,·,–,–,–
Cc1ccc2c(c1)-c1c(cnn1CC(=O)N(CCC#N)c1ccccc1)CO2,–,–,–,–,–,47.0
COc1cccc(NC(=O)c2nnn(CC(=O)Nc3cc(C)cc(C)c3)c2N)c1,–,–,–,–,–,–
Cc1c(C#N)c(O)n(CCO)c(=O)c1N=Nc1ccc(S(N)(=O)=O)cc1,–,–,21,–,–,–
Cc1ccc(C(=O)N/N=C/C=C/c2ccccc2)o1,–,–,·,–,–,–
Cc1cccc(OCc2nnc(SCC(=O)Nc3ncc(C)s3)o2)c1,–,–,–,–,–,–
O=C(CSc1nnnn1-c1ccccc1)CC(=O)Nc1ccc(Cl)cc1,–,–,–,–,–,24
SMILES,GSTO1 inh,PAD4 FP inh,UCH37 DUB inh,HKDC1 inh,TDP2 inh,CTSL1 counter
O=C(c1ccccc1)c1ccc(CN2C(=O)c3ccccc3C2=O)o1,–,–,–,–,–,–
CSCC[C@H](NC(=O)OC(C)(C)C)c1nnc(SCC(=O)Nc2ccc(C)cc2C)o1,–,–,–,–,–,68
Cc1nn(Cc2c(F)c(F)c(F)c(F)c2F)c(C)c1NC(=O)c1ccc(COc2ccc(Cl)cc2Cl)o1,–,–,–,–,–,17
COc1ccc(Cc2nnc(NC(=O)Cc3cccs3)s2)cc1OC,37,–,–,–,–,–
CC(C)c1c(C(=O)NN=Cc2ccc(OCc3ccc(F)cc3)cc2)nnn1-c1nonc1N,·,·,–,·,·,·
Cc1ccc(S(=O)(=O)N=C(CN2CCOCC2)N2CCOCC2)cc1,·,·,–,·,·,·
O=C1N/C(=N/N=Cc2ccccc2)SC1(c1ccccc1)c1ccccc1,·,·,–,·,·,·
Oc1[nH]c2ccc(Br)cc2c1N=NC(=S)N1CCOCC1,–,–,–,–,–,–
COc1ccc(NC(=O)c2ccc([N+](=O)[O-])s2)c([N+](=O)[O-])c1,55.4,–,–,–,–,–
CC(=O)Nc1ccc(C(=O)NN=Cc2cc(Br)cc(Br)c2O)cc1,·,·,–,·,·,·
CCCn1c(=O)c(C(=O)OCC)c(O)c2cc(Br)ccc21,–,–,–,–,–,–
O=C(NCc1ccc2c(c1)OCO2)c1ccc(COc2cccc(Cl)c2)o1,–,–,–,–,–,21.6
Cc1cc(N=Cc2c(O)n(-c3ccc(C)c(C)c3)c(=O)c3ccccc23)no1,·,·,·,·,–,·
O=C(CCl)Nc1cccc(S(=O)(=O)N2CCCCCC2)c1,90.6,–,–,–,–,78.0
Nc1cccc([N+](=O)[O-])c1,–,–,–,–,–,–
CC(=NNC(=O)c1ccc2c(c1)OCO2)c1cccc(NC(=O)C(C)(C)C)c1,·,·,–,·,·,·
Cc1ccc(Oc2ccc(OCC(=O)NC(CC(C)C)C(=O)O)cc2)cc1 (centres undefined),38.3,–,–,–,–,–
CCn1c(/C=C/N(C)c2ccccc2)[n+](CC)c2ccc(Cl)cc21,–,–,23,–,–,–
Cc1ccc(CC(=S)N2CCOCC2)cc1,37,–,–,–,–,–
Cc1cc(C)cc(NC(=O)C2C3C=CC4(O3)C2C(=O)N(CCN2CCCCC2)C4C(=O)NC2CCCCC2)c1 (centres undefined),–,–,–,–,–,19
O=C(O)c1cccc(S(=O)(=O)Nc2ccc([N+](=O)[O-])cc2O)c1,–,–,–,–,–,–
COc1cc(C(=O)Oc2ccccc2C=NNC(=O)c2ccc(Cl)cc2Cl)cc(OC)c1OC,·,·,–,·,·,·
COc1ccc(-c2cc3nc4ccccc4n3c(N)c2C#N)cc1,38,–,–,–,–,–
CC(C)CC(C(=O)OCC(=O)Nc1cccc(Cl)c1)N1C(=O)C2CC=CCC2C1=O (centres undefined),–,–,–,–,–,22
O=C(NCCN1CCOCC1)/C(=C\c1ccccc1Cl)NC(=O)c1ccccc1,–,–,–,–,–,19
SMILES,GSTO1 inh,PAD4 FP inh,UCH37 DUB inh,HKDC1 inh,TDP2 inh,CTSL1 counter
CC1(C)C(/C=C/C=C/C=C/C=C2\N(CCCCS(=O)(=O)O)c3ccc4ccccc4c3C2(C)C)=[N+](CCCCS(=O)(=O)[O-])c2ccc3ccccc3c21,41,–,–,–,·,–
O=C(CSc1ccc2ccccc2c1)NCCc1ccc(O)c(O)c1,52,–,–,–,–,–
CC(=N/N=C1/NC(=O)C(CC(=O)Nc2ccccc2F)S1)C1CCCCC1 (centres undefined),·,·,–,·,·,·
CC(C)(C)NC(=S)NN=Cc1cccnc1,·,·,–,·,·,·
CCN(CC)c1ccc(/C=C(\C#N)C(=O)NCc2ccco2)cc1,–,–,–,·,–,23
COc1ccc(C=NOCC(=O)N(Cc2ccc(OC)cc2)c2ccccc2C(=O)O)cc1,·,·,–,·,·,·
O=C(O)c1cc(NN=Cc2ccc(-c3ccc(F)cc3)o2)ccc1Cl,·,·,–,·,·,·
CCCCN1C(=O)Cc2c1nc(N)c1c(N)nc(N(CCC)CCC)c(C#N)c21,73,–,–,–,–,–
N#CC1=C(N)OC2=C(C(=O)CC(c3ccco3)C2)C1c1ccc(OCc2c(F)cccc2Cl)cc1 (centres undefined),–,–,32,–,–,–
